According to ChEMBL document CHEMBL4689842, “EUbOPEN Chemogenomics Library wave 1” (2021):

Test system: U2OS
Assay: Multiplex assay against U2OS
Assay type: toxicity, cell-based
Details: human
Method in brief: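 Live cells were stained at seeding with Hoechst33342, BioTracker Green Microtubule Cytoskeleton Dye, MitoTracker Red and Annexin V Alexa Fluor 680. Following compound addition, they were imaged on a CQ1 microscope at 37°C and 5% CO2 and gated by CellPathfinder machine learning into Hoechst high-intensity objects or normal cells, with normal cells split into healthy, pyknosed or fragmented nuclei and pyknosed cells into mitotic or apoptotic. Tubulin, mitochondrial-mass and membrane-permeability phenotypes are per cents of healthy-nucleus cells.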

[1] = 12 h, 1 µM, compound concentration 1 uM, replicate 1
[2] = 12 h, 1 µM, compound concentration 1 uM, replicate 2
[3] = 12 h, 10 µM, compound concentration 10 uM, replicate 1
[4] = 12 h, 10 µM, compound concentration 10 uM, replicate 2
[5] = 24 h, 1 µM, compound concentration 1 uM, replicate 1
[6] = 24 h, 1 µM, compound concentration 1 uM, replicate 2
[7] = 24 h, 10 µM, compound concentration 10 uM, replicate 1
[8] = 24 h, 10 µM, compound concentration 10 uM, replicate 2

Cl.Cl.NC1(c2ccc(-c3nc4ccn5c(=O)[nH]nc5c4cc3-c3ccccc3)cc2)CCC1
Population Apoptotic (%) [1]: 53% | Population Fragmented Nuclei (%) [1]: 11% | Population Healthy Nuclei (%) [1]: 81% | Population Hoechst High Intensity Objects (%) [1]: 1% | Population Membrane Permeable-Phenotype (%) [1]: 20% | Population Mitochondria Different-Phenotype (%) [1]: 13% | Population Mitotic Cells (%) [1]: 46% | Population Normal (%) [1]: 98% | Population Pyknosed Nuclei (%) [1]: 6% | Population Tubulin-Different-Phenotype (%) [1]: 14% | Total Cell Count [1]: 154 | Population Apoptotic (%) [2]: 50% | Population Fragmented Nuclei (%) [2]: 17% | Population Healthy Nuclei (%) [2]: 77% | Population Hoechst High Intensity Objects (%) [2]: 12% | Population Membrane Permeable-Phenotype (%) [2]: 10% | Population Mitochondria Different-Phenotype (%) [2]: 17% | Population Mitotic Cells (%) [2]: 50% | Population Normal (%) [2]: 87% | Population Pyknosed Nuclei (%) [2]: 4% | Population Tubulin-Different-Phenotype (%) [2]: 19% | Total Cell Count [2]: 116 | Population Apoptotic (%) [3]: 22% | Population Fragmented Nuclei (%) [3]: 16% | Population Healthy Nuclei (%) [3]: 40% | Population Hoechst High Intensity Objects (%) [3]: 9% | Population Membrane Permeable-Phenotype (%) [3]: 28% | Population Mitochondria Different-Phenotype (%) [3]: 53% | Population Mitotic Cells (%) [3]: 77% | Population Normal (%) [3]: 90% | Population Pyknosed Nuclei (%) [3]: 42% | Population Tubulin-Different-Phenotype (%) [3]: 70% | Total Cell Count [3]: 190 | Population Apoptotic (%) [4]: 11% | Population Fragmented Nuclei (%) [4]: 26% | Population Healthy Nuclei (%) [4]: 42% | Population Hoechst High Intensity Objects (%) [4]: 16% | Population Membrane Permeable-Phenotype (%) [4]: 16% | Population Mitochondria Different-Phenotype (%) [4]: 51% | Population Mitotic Cells (%) [4]: 88% | Population Normal (%) [4]: 83% | Population Pyknosed Nuclei (%) [4]: 31% | Population Tubulin-Different-Phenotype (%) [4]: 66% | Total Cell Count [4]: 160 | Population Apoptotic (%) [5]: 50% | Population Fragmented Nuclei (%) [5]: 9% | Population Healthy Nuclei (%) [5]: 85% | Population Hoechst High Intensity Objects (%) [5]: 1% | Population Membrane Permeable-Phenotype (%) [5]: 14% | Population Mitochondria Different-Phenotype (%) [5]: 11% | Population Mitotic Cells (%) [5]: 50% | Population Normal (%) [5]: 98% | Population Pyknosed Nuclei (%) [5]: 5% | Population Tubulin-Different-Phenotype (%) [5]: 17% | Total Cell Count [5]: 140 | Population Apoptotic (%) [6]: 16% | Population Fragmented Nuclei (%) [6]: 14% | Population Healthy Nuclei (%) [6]: 81% | Population Hoechst High Intensity Objects (%) [6]: 8% | Population Membrane Permeable-Phenotype (%) [6]: 10% | Population Mitochondria Different-Phenotype (%) [6]: 21% | Population Mitotic Cells (%) [6]: 83% | Population Normal (%) [6]: 91% | Population Pyknosed Nuclei (%) [6]: 3% | Population Tubulin-Different-Phenotype (%) [6]: 19% | Total Cell Count [6]: 103 | Population Apoptotic (%) [7]: 36% | Population Fragmented Nuclei (%) [7]: 8% | Population Healthy Nuclei (%) [7]: 27% | Population Hoechst High Intensity Objects (%) [7]: 19% | Population Membrane Permeable-Phenotype (%) [7]: 19% | Population Mitochondria Different-Phenotype (%) [7]: 68% | Population Mitotic Cells (%) [7]: 64% | Population Normal (%) [7]: 80% | Population Pyknosed Nuclei (%) [7]: 64% | Population Tubulin-Different-Phenotype (%) [7]: 55% | Total Cell Count [7]: 268 | Population Apoptotic (%) [8]: 29% | Population Fragmented Nuclei (%) [8]: 18% | Population Healthy Nuclei (%) [8]: 23% | Population Hoechst High Intensity Objects (%) [8]: 21% | Population Membrane Permeable-Phenotype (%) [8]: 11% | Population Mitochondria Different-Phenotype (%) [8]: 57% | Population Mitotic Cells (%) [8]: 70% | Population Normal (%) [8]: 78% | Population Pyknosed Nuclei (%) [8]: 58% | Population Tubulin-Different-Phenotype (%) [8]: 48% | Total Cell Count [8]: 181
